# From PMC7668563 (International journal of molecular biology (Edmond, Okla.), 2020)
# Read-outs that look alike come from different tables or passages of the source.
# Experiments:
# [1] = target: T1, apo-human transferrin (apo-hTf) (Homo sapiens, UniProt P02787); experiment: Far-UV circular dichroism titration of apo-hTf, secondary structure content
# Outline: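 Apo-hTf (4.0×10−7 mol L−1) in 2 mM Tris-HCl pH 7.4 was titrated with a 1.0×10−3 mol L−1 stock of test compound in Tris-HCl/2% DMSO, to final 0–2.4×10−6 mol L−1. Far-UV CD was recorded from 190–250 nm under nitrogen in a 1.0 cm cell: six scans at 100 nm/min. Baseline was buffer ± DMSO at room temperature. α-Helix was derived from MRE at 208 nm; β-sheet and random coil by the CD-RRG method.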
# [2] = system: human breast adenocarcinoma cell line, MCF-7; settings: cited from earlier work
# [3] = target: T1, apo-human transferrin (apo-hTf); experiment: Thermodynamic parameters of apo-hTf complex formation; assay type: binding; settings: for ∆H° / ∆S°: pH 7.4, from Ksv at 296-317 K
# Outline: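 Ksv values were obtained from apo-hTf fluorescence quenching at pH 7.4 at 296, 303, 310 and 317 K. ΔH°, ΔS° and ΔG° were derived from linear regression of ln(Ksv) vs 1/T (Van't Hoff equation).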
# [4] = system: human colorectal adenocarcinoma cell line, HT-29; settings: cited from earlier work
# [5] = target: T1, apo-human transferrin (apo-hTf); experiment: Fluorescence resonance energy transfer; assay type: binding; settings: for Förster critical energy transfer distance R0 / binding distance r (donor-acceptor): k^2=2/3, n=1.336, ØD=0.118; for efficiency of energy transfer E: room temperature, 1.0×10^−5 mol L^−1 each
# Outline: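 Emission spectrum of 1.0×10−5 mol L−1 apo-hTf and absorption spectrum of 1.0×10−5 mol L−1 test compound were recorded in 20 mM Tris-HCl pH 7.4 at room temperature, 260–450 nm, and their spectral overlap determined. E was calculated from apo-hTf fluorescence without and with equimolar test compound. R0 and donor–acceptor distance r came from Förster equations.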
# [6] = target: T1, apo-human transferrin (apo-hTf); experiment: UV-Vis absorbance titration of apo-hTf; assay type: binding; settings: for Ka at 280 nm: absorbance at 280 nm; for Ka at 361 nm: absorbance at 361 nm; for Association constants, Ka, 280 nm: absorbance of apo-hTf at 280 nm; for Association constants, Ka, 280 nm / Association constants, Ka, 361 nm: pH 7.4; for Association constants, Ka, 361 nm: absorbance of apo-hTf at 361 nm
# [7] = target: T1, apo-human transferrin (apo-hTf); experiment: Fluorescence quenching of apo-hTf; assay type: binding; settings: for biomolecular quenching rate constant kq: kq=Ksv/τ0; for Stern-Volmer quenching constant Ksv / number of binding sites n: pH 7.4; for quenching association constant Ka: pH 7.4, modified Stern-Volmer
# Outline: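 Intrinsic fluorescence of apo-hTf in Tris-HCl pH 7.4 was titrated with test compound (Tris-HCl/2% DMSO). Conditions: excitation 280 nm, emission 290–500 nm, slits 10/5 nm, 1.0 cm quartz cell, at 296, 303, 310 and 317 K, triplicate titrations. Intensities were corrected for inner filter effect using absorbances at excitation and emission wavelengths. Ksv came from Stern-Volmer plots of F0/F vs [Q]; kq = Ksv/τ0 (τ0 ~1.0×10−8); Ka and n came from the modified Stern-Volmer equation.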
# T1 sequence (P02787 20-698): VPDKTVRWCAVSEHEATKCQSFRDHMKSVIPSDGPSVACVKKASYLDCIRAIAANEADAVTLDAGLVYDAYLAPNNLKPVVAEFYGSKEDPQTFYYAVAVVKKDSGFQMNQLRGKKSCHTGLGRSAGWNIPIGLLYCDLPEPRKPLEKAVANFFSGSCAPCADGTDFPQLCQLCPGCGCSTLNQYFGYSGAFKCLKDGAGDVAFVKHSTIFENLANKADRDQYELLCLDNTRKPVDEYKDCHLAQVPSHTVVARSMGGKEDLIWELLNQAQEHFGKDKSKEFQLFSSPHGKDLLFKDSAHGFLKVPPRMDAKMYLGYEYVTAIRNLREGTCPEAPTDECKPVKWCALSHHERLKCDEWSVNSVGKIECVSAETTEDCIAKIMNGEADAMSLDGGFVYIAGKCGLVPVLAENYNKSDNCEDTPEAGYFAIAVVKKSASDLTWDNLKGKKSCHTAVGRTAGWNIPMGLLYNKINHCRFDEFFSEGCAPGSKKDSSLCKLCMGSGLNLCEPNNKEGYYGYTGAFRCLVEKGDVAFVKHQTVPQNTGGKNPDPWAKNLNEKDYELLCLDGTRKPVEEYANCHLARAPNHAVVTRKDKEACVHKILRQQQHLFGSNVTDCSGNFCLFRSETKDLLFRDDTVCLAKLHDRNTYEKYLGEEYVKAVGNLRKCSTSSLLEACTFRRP
smiles,measurement,setting,value
[Cl-].[Cl-].[Mo+4].c1cc[cH-]c1.c1cc[cH-]c1 [Cp2MoCl2],other secondary structure content of apo-hTf,[1]; compound concentration 0.4 (M),19.3%
same,random coil content of apo-hTf,[1]; compound concentration 0.4 (M),33.9%
same,α-helix content of apo-hTf,[1]; compound concentration 0.4 (M),28.7%
same,β-sheet content of apo-hTf,[1]; compound concentration 0.4 (M),18.1%
same,other secondary structure content of apo-hTf,[1]; compound concentration 0.8 (M),19.4%
same,random coil content of apo-hTf,[1]; compound concentration 0.8 (M),34%
same,α-helix content of apo-hTf,[1]; compound concentration 0.8 (M),28.3%
same,β-sheet content of apo-hTf,[1]; compound concentration 0.8 (M),18.3%
same,other secondary structure content of apo-hTf,[1]; compound concentration 1.2 (M),19.9%
same,random coil content of apo-hTf,[1]; compound concentration 1.2 (M),34.1%
same,α-helix content of apo-hTf,[1]; compound concentration 1.2 (M),27.6%
same,β-sheet content of apo-hTf,[1]; compound concentration 1.2 (M),18.4%
same,other secondary structure content of apo-hTf,[1]; compound concentration 1.6 (M),20%
same,random coil content of apo-hTf,[1]; compound concentration 1.6 (M),34.3%
same,α-helix content of apo-hTf,[1]; compound concentration 1.6 (M),27.1%
same,β-sheet content of apo-hTf,[1]; compound concentration 1.6 (M),18.6%
same,other secondary structure content of apo-hTf,[1]; compound concentration 2 (M),20.1%
same,random coil content of apo-hTf,[1]; compound concentration 2 (M),34.5%
same,α-helix content of apo-hTf,[1]; compound concentration 2 (M),26.5%
same,β-sheet content of apo-hTf,[1]; compound concentration 2 (M),18.9%
same,other secondary structure content of apo-hTf,[1]; compound concentration 2.4 (M),20.2%
same,random coil content of apo-hTf,[1]; compound concentration 2.4 (M),34.7%
same,α-helix content of apo-hTf,[1]; compound concentration 2.4 (M),25.8%
same,β-sheet content of apo-hTf,[1]; compound concentration 2.4 (M),19.3%
same,"IC50 (±SD), MCF-7",[2],proliferative activity
same,"IC50 (±SD), MCF-7",[2]; listed as Cp^2MoCl^2,"Proliferative[21],[68]"
same,∆G°,[3]; 296 K,-4.293 kcal/mol
same,∆G°,[3]; 303 K,-4.46 kcal/mol
same,∆G°,[3]; 310 K,-4.625 kcal/mol
same,∆G°,[3]; 317 K,-4.792 kcal/mol
same,∆H°,[3],2.768 kcal/mol
same,∆S°,[3],99.78 J/mol K
same,IC50,"[4]; read-out: IC50 (±SD), HT-29, ref 21",2600 µM
same,Förster critical energy transfer distance R0,[5],3.38 nm
same,binding distance r (donor-acceptor),[5],4.44 nm
same,efficiency of energy transfer E,[5],0.162
same,Ka at 280 nm,[6],3060 M⁻¹
same,Ka at 361 nm,[6],3090 M⁻¹
same,"Association constants, Ka, 280 nm",[6],3.06 10^3 M^−1
same,"Association constants, Ka, 361 nm",[6],3.09 10^3 M^−1
same,biomolecular quenching rate constant kq,[7]; 296 K,1.51e+11 M⁻¹ s⁻¹
same,Stern-Volmer quenching constant Ksv,[7]; 296 K,1510 M⁻¹
same,number of binding sites n,[7]; 296 K,1.26
same,quenching association constant Ka,[7]; 296 K,19300 M⁻¹
same,biomolecular quenching rate constant kq,[7]; 303 K,1.59e+11 M⁻¹ s⁻¹
same,Stern-Volmer quenching constant Ksv,[7]; 303 K,1590 M⁻¹
same,number of binding sites n,[7]; 303 K,1.23
same,quenching association constant Ka,[7]; 303 K,15800 M⁻¹
same,biomolecular quenching rate constant kq,[7]; 310 K,1.81e+11 M⁻¹ s⁻¹
same,Stern-Volmer quenching constant Ksv,[7]; 310 K,1810 M⁻¹
same,number of binding sites n,[7]; 310 K,1.19
same,quenching association constant Ka,[7]; 310 K,12100 M⁻¹
same,biomolecular quenching rate constant kq,[7]; 317 K,2.05e+11 M⁻¹ s⁻¹
same,Stern-Volmer quenching constant Ksv,[7]; 317 K,2050 M⁻¹
same,number of binding sites n,[7]; 317 K,1.16
same,quenching association constant Ka,[7]; 317 K,9500 M⁻¹
C1CCCC1.C1CCCC1.[Cl][W][Cl] [Cp2WCl2],other secondary structure content of apo-hTf,[1]; compound concentration 0.4 (M),18.3%
same,random coil content of apo-hTf,[1]; compound concentration 0.4 (M),33.7%
same,α-helix content of apo-hTf,[1]; compound concentration 0.4 (M),29.8%
same,β-sheet content of apo-hTf,[1]; compound concentration 0.4 (M),18.2%
same,other secondary structure content of apo-hTf,[1]; compound concentration 0.8 (M),18.4%
same,random coil content of apo-hTf,[1]; compound concentration 0.8 (M),33.8%
same,α-helix content of apo-hTf,[1]; compound concentration 0.8 (M),29.5%
same,β-sheet content of apo-hTf,[1]; compound concentration 0.8 (M),18.3%
same,other secondary structure content of apo-hTf,[1]; compound concentration 1.2 (M),18.6%
same,random coil content of apo-hTf,[1]; compound concentration 1.2 (M),33.9%
same,α-helix content of apo-hTf,[1]; compound concentration 1.2 (M),29.1%
same,β-sheet content of apo-hTf,[1]; compound concentration 1.2 (M),18.4%
same,other secondary structure content of apo-hTf,[1]; compound concentration 1.6 (M),19.1%
same,random coil content of apo-hTf,[1]; compound concentration 1.6 (M),34.1%
same,α-helix content of apo-hTf,[1]; compound concentration 1.6 (M),28.3%
same,β-sheet content of apo-hTf,[1]; compound concentration 1.6 (M),18.5%
same,other secondary structure content of apo-hTf,[1]; compound concentration 2 (M),19.2%
same,random coil content of apo-hTf,[1]; compound concentration 2 (M),34.3%
same,α-helix content of apo-hTf,[1]; compound concentration 2 (M),27.9%
same,β-sheet content of apo-hTf,[1]; compound concentration 2 (M),18.6%
same,other secondary structure content of apo-hTf,[1]; compound concentration 2.4 (M),19.4%
same,random coil content of apo-hTf,[1]; compound concentration 2.4 (M),34.4%
same,α-helix content of apo-hTf,[1]; compound concentration 2.4 (M),27.5%
same,β-sheet content of apo-hTf,[1]; compound concentration 2.4 (M),18.7%
same,IC50,"[2]; read-out: IC50 (±SD), MCF-7, ref 19",630 µM
same,∆G°,[3]; 296 K,-4.343 kcal/mol
same,∆G°,[3]; 303 K,-4.498 kcal/mol
same,∆G°,[3]; 310 K,-4.653 kcal/mol
same,∆G°,[3]; 317 K,-4.809 kcal/mol
same,∆H°,[3],2.24 kcal/mol
same,∆S°,[3],93.12 J/mol K
same,IC50,"[4]; read-out: IC50 (±SD), HT-29, ref 19",1000 µM
same,Förster critical energy transfer distance R0,[5],4.53 nm
same,binding distance r (donor-acceptor),[5],6.05 nm
same,efficiency of energy transfer E,[5],0.15
same,Ka at 280 nm,[6],2930 M⁻¹
same,Ka at 361 nm,[6],2980 M⁻¹
same,"Association constants, Ka, 280 nm",[6],2.93 10^3 M^−1
same,"Association constants, Ka, 361 nm",[6],2.98 10^3 M^−1
same,biomolecular quenching rate constant kq,[7]; 296 K,1.61e+11 M⁻¹ s⁻¹
same,Stern-Volmer quenching constant Ksv,[7]; 296 K,1610 M⁻¹
same,number of binding sites n,[7]; 296 K,1.16
same,quenching association constant Ka,[7]; 296 K,7800 M⁻¹
same,biomolecular quenching rate constant kq,[7]; 303 K,1.76e+11 M⁻¹ s⁻¹
same,Stern-Volmer quenching constant Ksv,[7]; 303 K,1760 M⁻¹
same,number of binding sites n,[7]; 303 K,1.13
same,quenching association constant Ka,[7]; 303 K,6000 M⁻¹
same,biomolecular quenching rate constant kq,[7]; 310 K,1.89e+11 M⁻¹ s⁻¹
same,Stern-Volmer quenching constant Ksv,[7]; 310 K,1890 M⁻¹
same,number of binding sites n,[7]; 310 K,1.08
same,quenching association constant Ka,[7]; 310 K,4200 M⁻¹
same,biomolecular quenching rate constant kq,[7]; 317 K,2.09e+11 M⁻¹ s⁻¹
same,Stern-Volmer quenching constant Ksv,[7]; 317 K,2090 M⁻¹
same,number of binding sites n,[7]; 317 K,1.04
same,quenching association constant Ka,[7]; 317 K,3200 M⁻¹
